# Measured values of several laboratories.
# Lines come from different studies, so protocols differ.
# Target: Cyclin-G-associated kinase (GAK, Homo sapiens, UniProt O14976)
# Sequence (O14976 1-1311, as in one of the studies): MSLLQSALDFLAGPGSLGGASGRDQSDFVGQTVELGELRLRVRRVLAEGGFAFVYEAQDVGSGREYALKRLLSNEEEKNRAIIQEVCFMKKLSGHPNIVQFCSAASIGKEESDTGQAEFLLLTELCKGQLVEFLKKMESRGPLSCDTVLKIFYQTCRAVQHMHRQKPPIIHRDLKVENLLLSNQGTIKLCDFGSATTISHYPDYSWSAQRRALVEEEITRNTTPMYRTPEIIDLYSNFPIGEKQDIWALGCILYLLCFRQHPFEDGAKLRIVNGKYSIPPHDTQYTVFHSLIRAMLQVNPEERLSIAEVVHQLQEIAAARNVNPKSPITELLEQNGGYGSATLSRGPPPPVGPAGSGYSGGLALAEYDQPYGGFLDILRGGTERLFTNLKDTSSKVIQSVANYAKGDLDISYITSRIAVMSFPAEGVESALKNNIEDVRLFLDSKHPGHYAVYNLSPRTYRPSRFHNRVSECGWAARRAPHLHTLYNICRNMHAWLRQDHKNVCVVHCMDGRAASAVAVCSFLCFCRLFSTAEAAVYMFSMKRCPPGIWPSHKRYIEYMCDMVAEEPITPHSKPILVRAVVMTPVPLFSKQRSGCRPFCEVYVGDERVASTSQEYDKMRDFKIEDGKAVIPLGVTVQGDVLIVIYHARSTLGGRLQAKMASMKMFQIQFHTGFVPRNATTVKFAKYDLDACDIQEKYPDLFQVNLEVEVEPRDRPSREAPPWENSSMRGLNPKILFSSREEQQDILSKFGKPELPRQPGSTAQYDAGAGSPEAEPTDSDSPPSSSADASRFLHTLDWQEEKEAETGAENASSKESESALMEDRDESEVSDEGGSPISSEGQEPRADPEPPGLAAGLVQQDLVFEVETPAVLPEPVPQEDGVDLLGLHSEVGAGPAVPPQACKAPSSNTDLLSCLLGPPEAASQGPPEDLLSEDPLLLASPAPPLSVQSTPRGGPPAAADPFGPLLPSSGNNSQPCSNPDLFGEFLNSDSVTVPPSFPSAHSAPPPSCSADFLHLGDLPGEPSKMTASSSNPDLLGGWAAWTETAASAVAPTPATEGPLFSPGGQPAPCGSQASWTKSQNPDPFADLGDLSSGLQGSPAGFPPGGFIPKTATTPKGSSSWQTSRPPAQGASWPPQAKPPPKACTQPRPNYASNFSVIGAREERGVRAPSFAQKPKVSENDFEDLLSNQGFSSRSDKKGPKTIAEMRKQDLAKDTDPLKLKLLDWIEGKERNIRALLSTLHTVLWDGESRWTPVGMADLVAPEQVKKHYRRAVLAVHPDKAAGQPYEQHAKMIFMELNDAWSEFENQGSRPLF
SMILES,assay,setting,measurement,value
CN1CCN(C(=O)c2ccc(NC(=O)Nc3ccc(N(C)c4ccnc(Nc5ccc(CS(C)(=O)=O)cc5)n4)cc3)cc2)CC1,"binding, competition with immobilised ligand",1 µM,remaining binding,18%
CO[C@@H]1[C@H](N(C)C(=O)c2ccccc2)C[C@H]2O[C@]1(C)n1c3ccccc3c3c4c(c5c6ccccc6n2c5c31)C(=O)NC4,"enzyme activity, inhibitor",1 µM,inhibition,74%
CCCCC(=O)Nc1ccc(-c2ccc3ncn(CCC)c(=O)c3c2)cn1,"binding, competition with immobilised ligand",0.5 µM,remaining binding,100%
C#Cc1cc(-c2cc(Nc3nc(N[C@@H](C)c4ccc(F)cn4)ncc3Cl)n[nH]2)ccc1C=O,"enzyme activity, inhibitor",0.2 µM,inhibition,18.7%
Cc1cc(O)c(-c2ccc([C@@H](C)CN(C)C)cc2)c2c1[nH]c(=O)c1sccc12,"enzyme activity, inhibitor",0.1 µM,inhibition,0.133%
Cc1ccc(NC(=O)c2ccnc(C(F)(F)F)c2)cc1-c1cc(OCCO)nc(N2CCOCC2)c1,"binding, competition with immobilised ligand",1 µM,remaining binding,95%
CC(C)S(=O)(=O)c1ccc2nccc(Nc3ccc4sc(C5CCCC5)nc4c3)c2c1,"enzyme activity, inhibitor",1 µM,activity vs control,101%
C=CC(=O)N1CCC([C@@H]2CCNc3c(C(N)=O)c(-c4ccc(Oc5ccccc5)cc4)nn32)CC1,"enzyme activity, inhibitor",1 µM,inhibition,20%
C1=C/COCc2cc(ccc2OCCN2CCCC2)Nc2nccc(n2)-c2cccc(c2)COC/1,binding,0.1 µM,remaining binding,31%
